# Data as given in ChEMBL document CHEMBL4011643, “Triaryl Benzimidazoles as a New Class of Antibacterial Agents against Resistant Pathogenic Microorganisms” (J Med Chem, 2017).
# Tests used:
# Acinetobacter baumannii [1] = test: Antibacterial activity against Acinetobacter baumannii AYE after 20 hrs in the presence of PMBN by broth microdilution method; format: functional
# Method in brief: (§1)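 Broth microdilution in Tryptic Soy Broth, done in triplicate. Growth was read as OD600 after 20 h. MIC is the lowest drug concentration giving OD600 below 0.1.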
# Acinetobacter baumannii [2] = test: Ratio of MIC for Acinetobacter baumannii ATCC 17978 in absence of Pa-beta-N to MIC for Acinetobacter baumannii ATCC 17978 in presence of Pa-beta-N; format: functional
# Method in brief: (§2)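 Both MICs were by TSB broth microdilution, with an OD600 <0.1 cutoff at 20 h.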
# Klebsiella pneumoniae [3] = test: Antibacterial activity against Klebsiella pneumoniae NCTC 13368 after 20 hrs in the presence of PMBN by broth microdilution method; format: functional; conditions: NCTC 13368, 20 h; method in brief: as §1
# Staphylococcus aureus [4] = test: Bactericidal activity against methicillin-resistant Staphylococcus aureus EMRSA-15 assessed as time required to kill bacteria by >6 log10CFU/ml at 4 times MIC by Miles Misra dilution method; format: functional
# Method in brief: (§3)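 Flasks of TSB inoculated at ~10^6 cfu/mL, compound added at 4 × MIC, shaken at 200 rpm and 37 °C. Samples taken at 1, 2, 4, 6 and 24 h and plated by Miles Misra dilution for CFU/mL. Bactericidal means a loss of >3 log CFU/mL. Three independent repeats, error bars SD.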
# Pseudomonas aeruginosa [5] = test: Antibacterial activity against Pseudomonas aeruginosa NCTC 13437 after 20 hrs in the presence of Pa-beta-N and magnesium ions by broth microdilution method; format: functional; conditions: NCTC 13437, 20 h; method in brief: as §1
# [6] = Stabilization of FAM/TAMRA-labeled AT-rich DNA duplex (unknown origin) assessed as change in melting temperature at 5 uM by FRET-based assay
# Method in brief: (§4)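 FRET melting of a FAM/TAMRA-labelled AT-rich oligonucleotide, 400 nM working solution in 50 mM potassium, 50 mM cacodylate, pH 7.4. DNA was annealed at 85 °C for 6 min, then held at 25 °C for 5 h, and mixed 1:1 with sample. Fluorescence was read every 0.5 °C from 30 to 100 °C, with a 30 s hold per step. ΔTm is measured against the blank, in triplicate.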
# Acinetobacter baumannii [7] = test: Ratio of MIC for Acinetobacter baumannii AYE in absence of Pa-beta-N to MIC for Acinetobacter baumannii AYE in presence of Pa-beta-N; format: functional; method in brief: as §2
# Pseudomonas aeruginosa [8] = test: Antibacterial activity against Pseudomonas aeruginosa NCTC 13437 after 20 hrs by broth microdilution method; format: functional; conditions: NCTC 13437, 20 h; method in brief: as §1
# Staphylococcus aureus [9] = test: Antibacterial activity against methicillin-resistant Staphylococcus aureus EMRSA-15 after 20 hrs by broth microdilution method; format: functional; conditions: EMRSA-15, 20 h
# Method in brief: (§5)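 Broth microdilution in Tryptic Soy Broth; growth read as OD600 after 20 h. MIC taken as the lowest drug concentration giving OD600 below 0.1. Run in triplicate.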
# Pseudomonas aeruginosa [10] = test: Antibacterial activity against Pseudomonas aeruginosa PAO1 after 20 hrs in the presence of Pa-beta-N and magnesium ions by broth microdilution method; format: functional; conditions: PAO1, 20 h; method in brief: as §1
# Klebsiella pneumoniae [11] = test: Ratio of MIC for Klebsiella pneumoniae M6 in absence of PMBN to MIC for Klebsiella pneumoniae M6 in presence of PMBN; format: functional
# Method in brief: (§6)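 Fold change: MIC without divided by MIC with 30 μg/mL PMBN. Both MICs were by TSB broth microdilution, with an OD600 <0.1 cutoff at 20 h.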
# Staphylococcus aureus [12] = test: Antibacterial activity against methicillin-resistant Staphylococcus aureus MRSA252 after 20 hrs by broth microdilution method; format: functional; conditions: MRSA252, 20 h; method in brief: as §5
# Klebsiella pneumoniae [13] = test: Ratio of MIC for Klebsiella pneumoniae NCTC 13368 in absence of PMBN to MIC for Klebsiella pneumoniae NCTC 13368 in presence of PMBN; format: functional; method in brief: as §6
# Acinetobacter baumannii [14] = test: Antibacterial activity against Acinetobacter baumannii AYE after 20 hrs in the presence of Pa-beta-N and magnesium ions by broth microdilution method; format: functional; method in brief: as §1
# Acinetobacter baumannii [15] = test: Ratio of MIC for Acinetobacter baumannii ATCC 17978 in absence of PMBN to MIC for Acinetobacter baumannii ATCC 17978 in presence of PMBN; format: functional; method in brief: as §6
# Enterococcus faecium = test: Antibacterial activity against vancomycin-resistant Enterococcus faecium NCTC 12204 after 20 hrs by broth microdilution method; format: functional; conditions: NCTC 12204, 20 h; method in brief: as §5
# [16] = Stabilization of FAM/TAMRA-labeled AT-rich DNA duplex (unknown origin) assessed as change in melting temperature at 1 uM by FRET-based assay; method in brief: as §4
# Klebsiella pneumoniae [17] = test: Antibacterial activity against Klebsiella pneumoniae NCTC 13368 after 20 hrs in the presence of Pa-beta-N and magnesium ions by broth microdilution method; format: functional; conditions: NCTC 13368, 20 h; method in brief: as §1
# Klebsiella pneumoniae [18] = test: Antibacterial activity against Klebsiella pneumoniae M6 after 20 hrs in the presence of Pa-beta-N and magnesium ions by broth microdilution method; format: functional; conditions: M6, 20 h; method in brief: as §1
# Klebsiella pneumoniae [19] = test: Antibacterial activity against Klebsiella pneumoniae NCTC 13368 after 20 hrs by broth microdilution method; format: functional; conditions: NCTC 13368, 20 h; method in brief: as §1
# Pseudomonas aeruginosa [20] = test: Ratio of MIC for Pseudomonas aeruginosa NCTC 13437 in absence of PMBN to MIC for Pseudomonas aeruginosa NCTC 13437 in presence of PMBN; format: functional; method in brief: as §6
# Pseudomonas aeruginosa [21] = test: Ratio of MIC for Pseudomonas aeruginosa PAO1 in absence of PMBN to MIC for Pseudomonas aeruginosa PAO1 in presence of PMBN; format: functional; method in brief: as §6
# Pseudomonas aeruginosa [22] = test: Ratio of MIC for Pseudomonas aeruginosa NCTC 13437 in absence of Pa-beta-N to MIC for Pseudomonas aeruginosa NCTC 13437 in presence of Pa-beta-N; format: functional; method in brief: as §2
# Enterococcus faecalis [23] = test: Antibacterial activity against vancomycin-resistant Enterococcus faecalis NCTC 12201 after 20 hrs by broth microdilution method; format: functional; conditions: NCTC 12201, 20 h; method in brief: as §5
# Staphylococcus aureus [24] = test: Antibacterial activity against methicillin-sensitive Staphylococcus aureus ATCC 9144 after 20 hrs by broth microdilution method; format: functional; conditions: ATCC 9144, 20 h; method in brief: as §1
# Staphylococcus aureus [25] = test: Inhibition of Staphylococcus aureus DNA gyrase assessed as reduction in pNO1 supercoiling at 0.5 ug/mL by fluorescent dye-based assay
# Method in brief: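 Supercoiling plate assay run per the kit instructions. S. aureus gyrase was incubated with compound and plasmid pNO1. Negatively supercoiled plasmid was captured by a triplex-forming oligonucleotide, stained with a fluorescent dye and read by fluorescence (excitation 485 nm). Percent inhibition was reported.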
# Enterococcus faecalis [26] = test: Antibacterial activity against vancomycin-sensitive Enterococcus faecalis NCTC 775 after 20 hrs by broth microdilution method; format: functional; conditions: NCTC 775, 20 h; method in brief: as §1
# Acinetobacter baumannii [27] = test: Antibacterial activity against Acinetobacter baumannii ATCC 17978 after 20 hrs in the presence of PMBN by broth microdilution method; format: functional; conditions: ATCC 17978, 20 h; method in brief: as §1
# Acinetobacter baumannii [28] = test: Ratio of MIC for Acinetobacter baumannii AYE in absence of PMBN to MIC for Acinetobacter baumannii AYE in presence of PMBN; format: functional; method in brief: as §6
# Acinetobacter baumannii [29] = test: Antibacterial activity against Acinetobacter baumannii AYE after 20 hrs by broth microdilution method; format: functional; method in brief: as §1
# Klebsiella pneumoniae [30] = test: Ratio of MIC for Klebsiella pneumoniae NCTC 13368 in absence of Pa-beta-N to MIC for Klebsiella pneumoniae NCTC 13368 in presence of Pa-beta-N; format: functional; method in brief: as §2
# Pseudomonas aeruginosa [31] = test: Antibacterial activity against Pseudomonas aeruginosa PAO1 after 20 hrs by broth microdilution method; format: functional; conditions: PAO1, 20 h; method in brief: as §1
# Klebsiella pneumoniae [32] = test: Ratio of MIC for Klebsiella pneumoniae M6 in absence of Pa-beta-N to MIC for Klebsiella pneumoniae M6 in presence of Pa-beta-N; format: functional; method in brief: as §2
# Enterococcus faecalis [33] = test: Bactericidal activity against vancomycin-resistant Enterococcus faecalis NCTC 12201 assessed as time required to kill bacteria by >6 log10CFU/ml at 4 times MIC by Miles Misra dilution method; format: functional; method in brief: as §3
# Klebsiella pneumoniae [34] = test: Antibacterial activity against Klebsiella pneumoniae M6 after 20 hrs by broth microdilution method; format: functional; conditions: M6, 20 h; method in brief: as §1
# Acinetobacter baumannii [35] = test: Antibacterial activity against Acinetobacter baumannii ATCC 17978 after 20 hrs in the presence of Pa-beta-N and magnesium ions by broth microdilution method; format: functional; conditions: ATCC 17978, 20 h; method in brief: as §1
# Pseudomonas aeruginosa [36] = test: Antibacterial activity against Pseudomonas aeruginosa NCTC 13437 after 20 hrs in the presence of PMBN by broth microdilution method; format: functional; conditions: NCTC 13437, 20 h; method in brief: as §1
# Klebsiella pneumoniae [37] = test: Antibacterial activity against Klebsiella pneumoniae M6 after 20 hrs in the presence of PMBN by broth microdilution method; format: functional; conditions: M6, 20 h; method in brief: as §1
# [38] = Cytotoxicity against human HeLa cells assessed as cell viability at 25 uM after 24 hrs by MTT assay; format: cell-based; conditions: read-out: Activity
# Method in brief: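 HeLa cells, 10000 per well, were grown at 37 °C in 5% CO2 and allowed to settle for 24 h. Compound was then added in triplicate for 24 h of continuous exposure. Viability was read by MTT colorimetry, with absorbance at 570 nm.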
# Acinetobacter baumannii [39] = test: Antibacterial activity against Acinetobacter baumannii ATCC 17978 after 20 hrs by broth microdilution method; format: functional; conditions: ATCC 17978, 20 h; method in brief: as §1
# Pseudomonas aeruginosa [40] = test: Antibacterial activity against Pseudomonas aeruginosa PAO1 after 20 hrs in the presence of PMBN by broth microdilution method; format: functional; conditions: PAO1, 20 h; method in brief: as §1
structure (smiles),measurement,setting,value
Cc1nc2ccc(C(=O)Nc3cccc(-c4ccc(-n5c(C)nc6cc(C(=O)NCCCN(C)C)ccc65)nc4)c3)cc2[nH]1,MIC,Acinetobacter baumannii [1],8 µg/mL
same,Ratio,Acinetobacter baumannii [2],2 - 4
same,MIC,Klebsiella pneumoniae [3],16 µg/mL
same,Time,Staphylococcus aureus [4],2 h
same,MIC,Pseudomonas aeruginosa [5],16 to 32 µg/mL
same,deltaTm,[6],2.1 °C
same,Ratio,Acinetobacter baumannii [7],2 - 4
same,MIC,Pseudomonas aeruginosa [8],> 32 µg/mL
same,MIC,Staphylococcus aureus [9],0.5 µg/mL
same,MIC,Pseudomonas aeruginosa [10],> 32 µg/mL
same,Ratio,Klebsiella pneumoniae [11],4
same,MIC,Staphylococcus aureus [12],2 µg/mL
same,Ratio,Klebsiella pneumoniae [13],4
same,MIC,Acinetobacter baumannii [14],8 µg/mL
same,Ratio,Acinetobacter baumannii [15],2
same,MIC,Enterococcus faecium,0.5 µg/mL
same,deltaTm,[16],0.4 °C
same,MIC,Klebsiella pneumoniae [17],32 µg/mL
same,MIC,Klebsiella pneumoniae [18],8 µg/mL
same,MIC,Klebsiella pneumoniae [19],> 32 µg/mL
same,Ratio,Pseudomonas aeruginosa [20],>16
same,Ratio,Pseudomonas aeruginosa [21],>16
same,Ratio,Pseudomonas aeruginosa [22],2 - 4
same,MIC,Enterococcus faecalis [23],0.25 µg/mL
same,MIC,Staphylococcus aureus [24],0.25 µg/mL
same,inhibition,Staphylococcus aureus [25],65.2%
same,MIC,Enterococcus faecalis [26],0.5 µg/mL
same,MIC,Acinetobacter baumannii [27],8 µg/mL
same,Ratio,Acinetobacter baumannii [28],2
same,MIC,Acinetobacter baumannii [29],16 µg/mL
same,Ratio,Klebsiella pneumoniae [30],2 - 4
same,MIC,Pseudomonas aeruginosa [31],> 32 µg/mL
same,Ratio,Klebsiella pneumoniae [32],>=4
same,Time,Enterococcus faecalis [33],2 h
same,MIC,Klebsiella pneumoniae [34],32 µg/mL
same,MIC,Acinetobacter baumannii [35],8 µg/mL
same,MIC,Pseudomonas aeruginosa [36],4 µg/mL
same,MIC,Klebsiella pneumoniae [37],8 µg/mL
same,"viability at 24 h, 25 µM",[38],> 98%
same,MIC,Acinetobacter baumannii [39],16 µg/mL
same,MIC,Pseudomonas aeruginosa [40],4 µg/mL
